Measured values as given in ChEMBL document CHEMBL4145650, “Napabucasin and Related Heterocycle-Fused Naphthoquinones as STAT3 Inhibitors with Antiproliferative Activity against Cancer Cells” (J Nat Prod, 2018).
Activity calls are given as the source filed them. The calls are words filed in the database; no cut-off is given here.

Experiments:
K562 [1] = assay: Antiproliferative activity against human K562 cells measured after 48 hrs by MTT assay; format: functional, cell-based; conditions: K562, 48 h
Procedure, shortened: (§1)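 Cells kept in 10% FBS medium with penicillin/streptomycin/L-glutamine at 37 °C, 5% CO2 (MDA-MB-231 in DMEM, K562 in RPMI 1640). Viability read by MTT reduction to formazan after 48 h of exposure. IC50 obtained by nonlinear regression against vehicle control, given as mean ±SD of three independent experiments (n = 2 where footnoted).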

MDA-MB-231 [2] = assay: Antiproliferative activity against human MDA-MB-231 cells measured after 48 hrs by MTT assay; format: functional, cell-based; conditions: MDA-MB-231, 48 h; procedure, shortened: as §1
MDA-MB-231 [3] = assay: Cell cycle arrest in human MDA-MB-231 cells assessed as accumulation at sub-G0 phase at 10 uM measured after 24 hrs by propidium iodide staining based flow cytometry (reference value: 3%); format: functional
MDA-MB-231 [4] = assay: Induction of apoptosis in human MDA-MB-231 cells assessed as late apoptotic cells at 10 umol/L measured after 24 hrs by annexin-V-FITC/7-AAD staining based flow cytometric analysis relative to control; format: functional
MDA-MB-231 [5] = assay: Induction of apoptosis in human MDA-MB-231 cells assessed as early apoptotic cells at 10 umol/L measured after 24 hrs by annexin-V-FITC/7-AAD staining based flow cytometric analysis relative to control; format: functional
MDA-MB-231 [6] = assay: Cell cycle arrest in human MDA-MB-231 cells assessed as accumulation at G1 phase at 3 uM measured after 24 hrs by propidium iodide staining based flow cytometry (reference value: 62%); format: functional
MDA-MB-231 [7] = assay: Cell cycle arrest in human MDA-MB-231 cells assessed as accumulation at S phase at 10 uM measured after 24 hrs by propidium iodide staining based flow cytometry (reference value: 12%); format: functional
MDA-MB-231 [8] = assay: Induction of apoptosis in human MDA-MB-231 cells assessed as viable cells at 10 umol/L measured after 8 hrs by annexin-V-FITC/7-AAD staining based flow cytometric analysis (reference value: 97 to 98%); format: functional; conditions: MDA-MB-231, 8 h, read-out: Activity
K562 [9] = assay: Induction of superoxide generation in human K562 cells at 5 umol/L measured after 24 hrs in presence of NQO1 inhibitor dicoumarol by DHE staining based flow cytometry; format: functional, cell-based
Procedure, shortened: (§2)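 Cells were treated with compound at 5 μmol/L or DMSO for 24 h, with or without dicoumarol preincubation (5 μmol/L, 30 min), then stained with DHE for 30 min. 2-OH-DHE fluorescence was read by flow cytometry and expressed relative to vehicle control. At least three independent measurements.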

MDA-MB-231 [10] = assay: Effect on total STAT3 level in human MDA-MB-231 cells at 0.1 to 30 umol/L after 4 hrs by HTRF assay; format: cell-based; conditions: mda-mb-231, 4 h
Procedure, shortened: (§3)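 MDA-MB-231 cells (10^5/well) were left to adhere overnight, serum-starved for 4 h in DMEM, then treated with 0.1–30 μmol/L compound (0.5% final DMSO) for 4 h at 37 °C. Lysates were incubated 24 h at room temperature with Eu-cryptate/d2 antibody pairs for phospho-STAT3 (Y705) or total STAT3. The 665/620 nm HTRF ratio was taken and phospho/total normalized. EC50 was obtained by nonlinear regression.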

MDA-MB-231 [11] = assay: Cell cycle arrest in human MDA-MB-231 cells assessed as accumulation at S phase at 1 uM measured after 24 hrs by propidium iodide staining based flow cytometry (reference value: 12%); format: functional
MDA-MB-231 [12] = assay: Cell cycle arrest in human MDA-MB-231 cells assessed as accumulation at G2 phase at 1 uM measured after 24 hrs by propidium iodide staining based flow cytometry (reference value: 23%); format: functional
MDA-MB-231 [13] = assay: Cell cycle arrest in human MDA-MB-231 cells assessed as accumulation at G1 phase at 10 uM measured after 24 hrs by propidium iodide staining based flow cytometry (reference value: 62%); format: functional
[14] = target: T1, Signal transducer and activator of transcription 3 (Homo sapiens, UniProt P40763); assay: Binding affinity to STAT3 in human MDA-MB-231 cells at 100 uM treated for 1 hr followed by thermolysin addition measured after 30 mins by DARTS-Western blot analysis; format: cell-based
Procedure, shortened: (§4)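 A nondenaturing lysate of MDA-MB-231 cells (M-PER with protease and phosphatase inhibitors) was incubated with compound at 100 μmol/L or DMSO for 1 h at room temperature in the dark. TNC buffer pH 8.0 was added, then thermolysin (1:3000 of protein) for 30 min at room temperature; undigested controls were kept. Run on SDS-PAGE with 10 μg protein per lane, then Western blot with anti-STAT3.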

MDA-MB-231 [15] = assay: Cell cycle arrest in human MDA-MB-231 cells assessed as accumulation at G1 phase at 30 uM measured after 24 hrs by propidium iodide staining based flow cytometry (reference value: 62%); format: functional
MDA-MB-231 [16] = assay: Induction of superoxide generation in human MDA-MB-231 cells at 5 umol/L measured after 24 hrs in presence of NQO1 inhibitor dicoumarol by DHE staining based flow cytometry; format: functional, cell-based; procedure, shortened: as §2
MDA-MB-231 [17] = assay: Cell cycle arrest in human MDA-MB-231 cells assessed as accumulation at G2 phase at 30 uM measured after 24 hrs by propidium iodide staining based flow cytometry (reference value: 23%); format: functional
MDA-MB-231 [18] = assay: Cell cycle arrest in human MDA-MB-231 cells assessed as accumulation at sub-G0 phase at 30 uM measured after 24 hrs by propidium iodide staining based flow cytometry (reference value: 3%); format: functional
MDA-MB-231 [19] = assay: Cell cycle arrest in human MDA-MB-231 cells assessed as accumulation at S phase at 30 uM measured after 24 hrs by propidium iodide staining based flow cytometry (reference value: 12%); format: functional
MDA-MB-231 [20] = assay: Cell cycle arrest in human MDA-MB-231 cells assessed as accumulation at S phase at 3 uM measured after 24 hrs by propidium iodide staining based flow cytometry (reference value: 12%); format: functional
MDA-MB-231 [21] = assay: Cell cycle arrest in human MDA-MB-231 cells assessed as accumulation at sub-G0 phase at 3 uM measured after 24 hrs by propidium iodide staining based flow cytometry (reference value: 3%); format: functional
[22] = target: T1, Signal transducer and activator of transcription 3; assay: Inhibition of STAT3 phosphorylation at Y705 in human MDA-MB-231 cells after 4 hrs by HTRF assay; format: cell-based; procedure, shortened: as §3
MDA-MB-231 [23] = assay: Cell cycle arrest in human MDA-MB-231 cells assessed as accumulation at G2 phase at 10 uM measured after 24 hrs by propidium iodide staining based flow cytometry (reference value: 23%); format: functional
MDA-MB-231 [24] = assay: Induction of apoptosis in human MDA-MB-231 cells assessed as viable cells at 10 umol/L measured after 6 hrs by annexin-V-FITC/7-AAD staining based flow cytometric analysis (reference value: 97 to 98%); format: functional; conditions: MDA-MB-231, 6 h, read-out: Activity
[25] = target: T1, Signal transducer and activator of transcription 3; assay: Inhibition of STAT3 phosphorylation at Y705 in human MDA-MB-231 cells assessed as reduction in ratio of phosphorylated STAT3 to total STAT3 level after 4 hrs by HTRF assay; format: cell-based; procedure, shortened: as §3
MDA-MB-231 [26] = assay: Induction of apoptosis in human MDA-MB-231 cells assessed as viable cells at 10 umol/L measured after 4 hrs by annexin-V-FITC/7-AAD staining based flow cytometric analysis (reference value: 97 to 98%); format: functional; conditions: MDA-MB-231, 4 h, read-out: Activity
MDA-MB-231 [27] = assay: Induction of apoptosis in human MDA-MB-231 cells assessed as viable cells at 10 umol/L measured after 24 hrs by annexin-V-FITC/7-AAD staining based flow cytometric analysis (reference value: 97 to 98%); format: functional; conditions: MDA-MB-231, 24 h, read-out: Activity
MDA-MB-231 [28] = assay: Cell cycle arrest in human MDA-MB-231 cells assessed as accumulation at sub-G0 phase at 1 uM measured after 24 hrs by propidium iodide staining based flow cytometry (reference value: 3%); format: functional
MDA-MB-231 [29] = assay: Induction of superoxide generation in human MDA-MB-231 cells at 5 umol/L measured after 24 hrs by DHE staining based flow cytometry; format: functional, cell-based; procedure, shortened: as §2
MDA-MB-231 [30] = assay: Cell cycle arrest in human MDA-MB-231 cells assessed as accumulation at G1 phase at 1 uM measured after 24 hrs by propidium iodide staining based flow cytometry (reference value: 62%); format: functional
MDA-MB-231 [31] = assay: Induction of apoptosis in human MDA-MB-231 cells assessed as viable cells at 10 umol/L measured after 2 hrs by annexin-V-FITC/7-AAD staining based flow cytometric analysis (reference value: 97 to 98%); format: functional; conditions: MDA-MB-231, 2 h, read-out: Activity
[32] = target: T1, Signal transducer and activator of transcription 3; assay: Binding affinity to STAT3 in human MDA-MB-231 cells at 100 uM measured after 1 hr by DARTS-Western blot analysis; format: cell-based; procedure, shortened: as §4
MDA-MB-231 [33] = assay: Cell cycle arrest in human MDA-MB-231 cells assessed as accumulation at G2 phase at 3 uM measured after 24 hrs by propidium iodide staining based flow cytometry (reference value: 23%); format: functional
MDA-MB-231 [34] = assay: Induction of apoptosis in human MDA-MB-231 cells assessed as late apoptotic cells at 10 umol/L measured after 6 hrs by annexin-V-FITC/7-AAD staining based flow cytometric analysis relative to control; format: functional
MDA-MB-231 [35] = assay: Induction of apoptosis in human MDA-MB-231 cells assessed as early apoptotic cells at 10 umol/L measured after 6 hrs by annexin-V-FITC/7-AAD staining based flow cytometric analysis relative to control; format: functional
MDA-MB-231 [36] = assay: Induction of apoptosis in human MDA-MB-231 cells assessed as early apoptotic cells at 10 umol/L measured after 8 hrs by annexin-V-FITC/7-AAD staining based flow cytometric analysis relative to control; format: functional
MDA-MB-231 [37] = assay: Induction of apoptosis in human MDA-MB-231 cells assessed as late apoptotic cells at 10 umol/L measured after 8 hrs by annexin-V-FITC/7-AAD staining based flow cytometric analysis relative to control; format: functional

T1 sequence (P40763 whole entry): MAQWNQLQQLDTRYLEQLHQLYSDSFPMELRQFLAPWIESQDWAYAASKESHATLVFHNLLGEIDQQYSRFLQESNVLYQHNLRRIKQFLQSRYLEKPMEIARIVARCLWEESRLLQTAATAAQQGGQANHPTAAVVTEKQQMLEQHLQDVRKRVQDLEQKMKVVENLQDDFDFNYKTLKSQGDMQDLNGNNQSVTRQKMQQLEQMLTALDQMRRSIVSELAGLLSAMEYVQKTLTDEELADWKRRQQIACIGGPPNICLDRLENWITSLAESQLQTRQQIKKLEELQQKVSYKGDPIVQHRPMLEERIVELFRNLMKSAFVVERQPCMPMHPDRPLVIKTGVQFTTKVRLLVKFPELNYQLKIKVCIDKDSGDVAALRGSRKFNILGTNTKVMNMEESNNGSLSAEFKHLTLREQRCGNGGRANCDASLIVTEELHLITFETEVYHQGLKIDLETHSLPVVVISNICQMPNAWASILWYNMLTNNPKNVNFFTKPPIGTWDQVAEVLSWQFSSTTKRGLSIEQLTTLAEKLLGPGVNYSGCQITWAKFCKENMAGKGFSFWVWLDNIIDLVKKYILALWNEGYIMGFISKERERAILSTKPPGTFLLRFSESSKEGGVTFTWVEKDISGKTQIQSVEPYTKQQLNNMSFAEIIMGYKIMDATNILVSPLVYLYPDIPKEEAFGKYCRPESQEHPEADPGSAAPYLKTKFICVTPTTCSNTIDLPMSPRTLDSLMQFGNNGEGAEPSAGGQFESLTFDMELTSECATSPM

| SMILES | IC50 (K562 [1]) [µM] | IC50 (MDA-MB-231 [2]) [µM] | Activity (MDA-MB-231 [3]) | Activity (MDA-MB-231 [4]) [%] | Activity (MDA-MB-231 [5]) [%] | Activity (MDA-MB-231 [6]) [%] | Activity (MDA-MB-231 [7]) [%] | viability at 10 µM (MDA-MB-231 [8]) [%] | Activity (K562 [9]) | Activity (MDA-MB-231 [11]) [%] | Activity (MDA-MB-231 [12]) [%] | Activity (MDA-MB-231 [13]) [%] | Activity (MDA-MB-231 [15]) [%] | Activity (MDA-MB-231 [16]) | Activity (MDA-MB-231 [17]) [%] | Activity (MDA-MB-231 [18]) | Activity (MDA-MB-231 [19]) [%] | Activity (MDA-MB-231 [20]) [%] | Activity (MDA-MB-231 [21]) | Activity (MDA-MB-231 [23]) [%] | also measured |
| --- | --- | --- | --- | --- | --- | --- | --- | --- | --- | --- | --- | --- | --- | --- | --- | --- | --- | --- | --- | --- | --- |
| CC1(C)CCC2=C(O1)C(=O)c1ccccc1C2=O [ALPHA-LAPACHONE] | > 10 | > 10 |  |  |  |  |  |  |  |  |  |  |  |  |  |  |  |  |  |  |  |
| CC(C)=CCC1=C(O)C(=O)c2ccccc2C1=O [LAPACHOL] | > 10 | > 10 |  |  |  |  |  |  |  |  |  |  |  |  |  |  |  |  |  |  |  |
| CC(=O)c1cc2c(o1)C(=O)c1ccccc1C2=O [NAPABUCASIN] | 1 | 2.1 | 4% | 19 | 20 | 56 | 14 | 94 | inactive | 13 | 22 | 56 | 56 | Active | 26 | 3% | 15 | 15 | 5% | 26 | Activity (MDA-MB-231 [10]): Non-Toxic; Activity [14]: Active; EC50 [22]: 2 µM; viability at 10 µM (MDA-MB-231 [24]): 96%; EC50 [25]: 1.9 µM; viability at 10 µM (MDA-MB-231 [26]): 97%; viability at 10 µM (MDA-MB-231 [27]): 62%; Activity (MDA-MB-231 [28]): 5%; Activity (MDA-MB-231 [29]): Active; Activity (MDA-MB-231 [30]): 60%; viability at 10 µM (MDA-MB-231 [31]): 97%; Activity [32]: inactive; Activity (MDA-MB-231 [33]): 25% |
| O=C1c2ccccc2C(=O)c2occc21 | 5.2 | > 10 |  |  |  |  |  |  |  |  |  |  |  |  |  |  |  |  |  |  |  |
| O=C1C(=O)c2ccoc2-c2ccccc21 | 2.8 | 1.8 | inactive | 54 | 15 | 59 | 15 | 87 | inactive | 15 | 19 | 60 | 62 | Active | 22 | inactive | 14 | 15 | inactive | 24 | Activity (MDA-MB-231 [34]): 6%; Activity (MDA-MB-231 [35]): 4%; Activity (MDA-MB-231 [36]): 6%; viability at 10 µM (MDA-MB-231 [24]): 91%; viability at 10 µM (MDA-MB-231 [26]): 95%; viability at 10 µM (MDA-MB-231 [27]): 32%; Activity (MDA-MB-231 [37]): 8%; Activity (MDA-MB-231 [28]): 3%; Activity (MDA-MB-231 [29]): Active; Activity (MDA-MB-231 [30]): 64%; viability at 10 µM (MDA-MB-231 [31]): 96%; Activity (MDA-MB-231 [33]): 25% |
